In ChEMBL document CHEMBL3526105, “Cytochrome P450-mediated oxidative metabolism of abused synthetic cannabinoids found in K2/Spice: identification of novel cannabinoid receptor ligands” (Drug Metab Dispos, 2012):
The source made the active and inactive calls. No cut-off for these calls is given here.

Assays:
[1] = target: T1, Cytochrome P450 2C19 (Homo sapiens, UniProt P33261); experiment: Drug metabolism assessed as intrinsic clearance for human recombinant CYP2C19-mediated compound formation per nmol protein treated with JWH-018 at 10 uM after 90 mins; format: ADME; settings: recombinant enzyme, 1.5 h
T1 sequence (P33261 whole entry): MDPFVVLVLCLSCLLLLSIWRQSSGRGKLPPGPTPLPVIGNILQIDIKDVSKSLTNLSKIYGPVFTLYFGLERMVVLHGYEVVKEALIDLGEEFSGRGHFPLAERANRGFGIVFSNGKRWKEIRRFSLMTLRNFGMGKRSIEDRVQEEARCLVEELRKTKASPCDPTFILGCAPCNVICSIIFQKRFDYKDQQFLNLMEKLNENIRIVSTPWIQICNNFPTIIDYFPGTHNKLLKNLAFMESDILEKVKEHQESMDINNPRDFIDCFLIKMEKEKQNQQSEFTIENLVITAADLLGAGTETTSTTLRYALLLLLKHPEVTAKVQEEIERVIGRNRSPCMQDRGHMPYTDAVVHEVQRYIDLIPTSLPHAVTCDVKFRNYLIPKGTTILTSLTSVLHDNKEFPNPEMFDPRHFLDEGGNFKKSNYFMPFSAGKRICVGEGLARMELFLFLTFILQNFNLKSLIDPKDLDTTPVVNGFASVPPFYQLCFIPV

[2] = Drug level in human urine treated with JWH-018 by LC-MS/MS analysis; format: ADME, tissue-based
How it was run: (§1)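 Urine from suspected users (40 μl) incubated with or without β-glucuronidase (1.6 U/μl final) in 0.1 M sodium acetate pH 5.0, 60 min at 37°C with shaking. Analysed by positive-ESI LC-MS/MS against standards matrix-matched in blank pooled human urine, with confirmation by enhanced product ion spectra.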

[3] = target: T2, Cytochrome P450 2C9 (Homo sapiens, UniProt P11712); experiment: Drug metabolism assessed as intrinsic clearance for human recombinant CYP2C9-mediated compound formation per nmol protein treated with AM2201 at 10 uM after 90 mins; format: ADME; settings: recombinant enzyme, 1.5 h
T2 sequence (P11712 whole entry): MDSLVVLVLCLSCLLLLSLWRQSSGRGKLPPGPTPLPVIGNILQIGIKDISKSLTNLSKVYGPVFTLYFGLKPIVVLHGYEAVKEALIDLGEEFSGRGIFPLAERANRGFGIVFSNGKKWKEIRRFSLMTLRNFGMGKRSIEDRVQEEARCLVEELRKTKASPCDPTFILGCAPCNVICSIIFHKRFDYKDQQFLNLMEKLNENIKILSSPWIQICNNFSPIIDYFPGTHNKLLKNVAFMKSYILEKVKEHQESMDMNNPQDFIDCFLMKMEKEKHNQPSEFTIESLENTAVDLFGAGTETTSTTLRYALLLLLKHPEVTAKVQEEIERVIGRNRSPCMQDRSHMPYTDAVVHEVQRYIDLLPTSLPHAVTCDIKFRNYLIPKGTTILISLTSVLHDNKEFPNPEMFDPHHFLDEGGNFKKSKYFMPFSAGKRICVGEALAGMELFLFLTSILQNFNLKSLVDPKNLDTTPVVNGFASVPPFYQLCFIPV

[4] = system: Liver microsome; experiment: Drug metabolism in human liver microsomes assessed as intrinsic clearance per mg protein treated with JWH-018; format: ADME
[5] = target: T3, Cytochrome P450 1A2 (Homo sapiens, UniProt P05177); experiment: Drug metabolism assessed as intrinsic clearance for human recombinant CYP1A2-mediated compound formation per nmol protein treated with JWH-018 at 10 uM after 90 mins; format: ADME; settings: recombinant enzyme, 1.5 h
T3 sequence (P05177 whole entry): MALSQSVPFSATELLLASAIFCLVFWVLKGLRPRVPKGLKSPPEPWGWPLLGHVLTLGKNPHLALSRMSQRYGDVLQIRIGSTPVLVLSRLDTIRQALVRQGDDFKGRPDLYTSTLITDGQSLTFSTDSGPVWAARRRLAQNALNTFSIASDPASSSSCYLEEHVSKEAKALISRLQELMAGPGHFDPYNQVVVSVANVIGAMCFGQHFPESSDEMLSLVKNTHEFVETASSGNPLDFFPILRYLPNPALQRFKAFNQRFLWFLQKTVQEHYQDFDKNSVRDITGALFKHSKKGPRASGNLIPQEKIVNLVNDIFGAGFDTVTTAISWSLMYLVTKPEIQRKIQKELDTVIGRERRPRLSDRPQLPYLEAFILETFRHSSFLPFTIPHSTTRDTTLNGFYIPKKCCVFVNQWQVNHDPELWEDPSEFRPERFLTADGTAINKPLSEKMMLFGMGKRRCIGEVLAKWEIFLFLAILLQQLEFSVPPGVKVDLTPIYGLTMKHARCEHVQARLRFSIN

[6] = system: Liver microsome; experiment: Drug level in human liver microsomes treated with AM2201 at 10 uM after 20 mins by LC-MS/MS analysis; format: ADME
How it was run: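 Pooled human liver microsomes (75 μg) incubated with 10 μM substrate in 0.1 M KPO4 pH 7.4 with NADPH-regenerating system at 37°C. Reaction stopped with ethanol, centrifuged. Analytes quantified by positive-ESI LC-MS/MS against standards matrix-matched in reaction mixture, with confirmation by SRM-triggered enhanced product ion spectra library matching.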

[7] = target: T4, Cytochrome P450 2D6 (Homo sapiens, UniProt P10635); experiment: Drug metabolism assessed as intrinsic clearance for human recombinant CYP2D6-mediated compound formation per nmol protein treated with JWH-018 at 10 uM after 90 mins; format: ADME; settings: recombinant enzyme, 1.5 h
T4 sequence (P10635 whole entry): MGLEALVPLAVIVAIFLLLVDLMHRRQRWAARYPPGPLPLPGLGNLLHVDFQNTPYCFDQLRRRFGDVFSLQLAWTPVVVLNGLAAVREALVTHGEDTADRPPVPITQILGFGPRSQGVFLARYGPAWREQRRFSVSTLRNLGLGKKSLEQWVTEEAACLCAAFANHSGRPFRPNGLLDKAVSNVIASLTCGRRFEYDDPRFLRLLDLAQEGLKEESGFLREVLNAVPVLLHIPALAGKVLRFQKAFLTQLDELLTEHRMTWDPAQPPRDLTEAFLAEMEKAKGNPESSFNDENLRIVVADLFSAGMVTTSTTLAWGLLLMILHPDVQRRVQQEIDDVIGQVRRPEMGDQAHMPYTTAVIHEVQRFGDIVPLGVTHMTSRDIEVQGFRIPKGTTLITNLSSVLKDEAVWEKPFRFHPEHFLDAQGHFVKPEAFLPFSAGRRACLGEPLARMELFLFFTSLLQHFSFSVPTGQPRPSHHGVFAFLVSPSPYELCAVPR

[8] = system: Liver microsome; experiment: Drug metabolism in human liver microsomes assessed as intrinsic clearance per mg protein treated with AM2201; format: ADME
[9] = target: Cannabinoid receptor 1 (Mus musculus, UniProt P47746); experiment: Displacement of [3H]CP-55,940 from CB1 receptor in B6SJL mouse brain membrane after 90 mins by liquid scintillation spectrophotometric analysis; format: cell membranes
Cannabinoid receptor 1, sequence (P47746 whole entry): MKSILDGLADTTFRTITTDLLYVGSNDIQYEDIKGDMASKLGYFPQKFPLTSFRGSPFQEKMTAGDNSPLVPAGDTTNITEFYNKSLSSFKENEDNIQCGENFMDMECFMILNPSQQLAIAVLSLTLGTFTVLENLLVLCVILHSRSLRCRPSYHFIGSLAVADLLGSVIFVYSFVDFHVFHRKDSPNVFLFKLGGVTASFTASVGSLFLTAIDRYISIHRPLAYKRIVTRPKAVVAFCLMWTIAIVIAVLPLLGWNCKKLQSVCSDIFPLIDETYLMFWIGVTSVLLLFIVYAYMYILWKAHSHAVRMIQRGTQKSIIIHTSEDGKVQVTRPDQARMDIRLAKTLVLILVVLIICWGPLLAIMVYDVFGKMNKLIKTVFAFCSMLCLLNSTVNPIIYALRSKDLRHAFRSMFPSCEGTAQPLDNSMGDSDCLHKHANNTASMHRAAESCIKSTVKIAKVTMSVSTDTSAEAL
How it was run: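 B6SJL mouse brain membranes (50 μg) with 0.2 nM [3H]CP-55,940 and competitor at 0.1 nM–10 μM. Buffer 5 mM MgCl2, 50 mM Tris, 0.05% BSA; 90 min at room temperature, triplicate. Nonspecific binding set with 10 μM WIN-55,212-2. Filtered on GF/B, washed with Tris/BSA, counted by scintillation. Specific binding given as % of vehicle.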

[10] = target: Cannabinoid receptor 1 (Mus musculus) (UniProt P47746); experiment: Activation of CB1 receptor in B6SJL mouse brain membrane assessed as [35S]-GTPgammaS binding at 10 uM after 30 mins by liquid scintillation spectrophotometric analysis; format: functional, cell membranes
Cannabinoid receptor 1 (Mus musculus), sequence (P47746 whole entry): as above
How it was run: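 Mouse brain membrane homogenate (25 μg; whole B6SJL brains, pooled, Dounce-homogenised, spun 40,000g three times). Incubated with […], 0.1 nM [35S]GTPγS in 20 mM HEPES, 10 mM MgCl2, 100 mM NaCl, 20 U/l adenosine deaminase, 0.05% BSA, 30 min at 30°C, triplicate. Nonspecific binding with 10 μM unlabelled GTPγS. Stopped by GF/B filtration; filters counted by scintillation.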

[11] = target: T3, Cytochrome P450 1A2; experiment: Drug metabolism assessed as intrinsic clearance for human recombinant CYP1A2-mediated compound formation per nmol protein treated with AM2201 at 10 uM after 90 mins; format: ADME; settings: recombinant enzyme, 1.5 h
[12] = target: T1, Cytochrome P450 2C19; experiment: Drug metabolism assessed as intrinsic clearance for human recombinant CYP2C19-mediated compound formation per nmol protein treated with AM2201 at 10 uM after 90 mins; format: ADME; settings: recombinant enzyme, 1.5 h
[13] = target: T4, Cytochrome P450 2D6; experiment: Drug metabolism assessed as intrinsic clearance for human recombinant CYP2D6-mediated compound formation per nmol protein treated with AM2201 at 10 uM after 90 mins; format: ADME; settings: recombinant enzyme, 1.5 h
[14] = target: T2, Cytochrome P450 2C9; experiment: Drug metabolism assessed as intrinsic clearance for human recombinant CYP2C9-mediated compound formation per nmol protein treated with JWH-018 at 10 uM after 90 mins; format: ADME; settings: recombinant enzyme, 1.5 h
[15] = target: Cannabinoid receptor 1 (Mus musculus) (UniProt P47746); experiment: Activation of CB1 receptor in B6SJL mouse brain membrane assessed as [35S]-GTPgammaS binding at 10 uM after 30 mins by liquid scintillation spectrophotometric analysis in presence of O-2050; format: functional, cell membranes
[16] = target: T5, Cytochrome P450 2E1 (Homo sapiens, UniProt P05181); experiment: Drug metabolism assessed as human recombinant CYP2E1-mediated (1-(5-fluoro-4-hydroxypentyl)-1H-indol-3-yl)(naphthalen-1-yl)methanone formation at 10 uM after 90 mins by LC-MS/MS analysis; format: ADME; settings: recombinant enzyme, 1.5 h
T5 sequence (P05181 whole entry): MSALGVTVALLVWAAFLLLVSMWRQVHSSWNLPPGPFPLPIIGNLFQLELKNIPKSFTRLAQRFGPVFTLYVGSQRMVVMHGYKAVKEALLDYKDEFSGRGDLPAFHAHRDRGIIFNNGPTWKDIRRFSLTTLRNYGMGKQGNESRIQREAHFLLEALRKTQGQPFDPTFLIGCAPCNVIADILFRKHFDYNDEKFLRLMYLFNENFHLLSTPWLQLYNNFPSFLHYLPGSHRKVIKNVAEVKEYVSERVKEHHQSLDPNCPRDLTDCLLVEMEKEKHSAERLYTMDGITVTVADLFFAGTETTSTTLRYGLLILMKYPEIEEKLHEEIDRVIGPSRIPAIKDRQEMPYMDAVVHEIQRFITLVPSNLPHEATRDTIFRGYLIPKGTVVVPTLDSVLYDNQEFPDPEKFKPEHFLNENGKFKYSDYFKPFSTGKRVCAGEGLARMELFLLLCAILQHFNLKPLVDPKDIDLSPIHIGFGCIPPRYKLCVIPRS
How it was run: (§2)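 Recombinant human CYP2E1 or CYP3A4 (2 pmol) incubated with substrate at 10 μM final, dried from ethanol. Buffer 0.1 M KPO4 pH 7.4 with NADPH-regenerating system, which starts the reaction. 90 min at 37°C, triplicate, with no-substrate, no-protein and no-NADPH controls. Stopped with ethanol, centrifuged, and metabolites quantified by LC-MS/MS.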

[17] = target: T6, Cytochrome P450 3A4 (Homo sapiens, UniProt P08684); experiment: Drug metabolism assessed as human recombinant CYP3A4-mediated (1-(5-hydroxypentyl)-1H-indol-3-yl)(naphthalen-1-yl)methanone formation at 10 uM after 90 mins by LC-MS/MS analysis; format: ADME; settings: recombinant enzyme, 1.5 h; how it was run: as §2
T6 sequence (P08684 whole entry): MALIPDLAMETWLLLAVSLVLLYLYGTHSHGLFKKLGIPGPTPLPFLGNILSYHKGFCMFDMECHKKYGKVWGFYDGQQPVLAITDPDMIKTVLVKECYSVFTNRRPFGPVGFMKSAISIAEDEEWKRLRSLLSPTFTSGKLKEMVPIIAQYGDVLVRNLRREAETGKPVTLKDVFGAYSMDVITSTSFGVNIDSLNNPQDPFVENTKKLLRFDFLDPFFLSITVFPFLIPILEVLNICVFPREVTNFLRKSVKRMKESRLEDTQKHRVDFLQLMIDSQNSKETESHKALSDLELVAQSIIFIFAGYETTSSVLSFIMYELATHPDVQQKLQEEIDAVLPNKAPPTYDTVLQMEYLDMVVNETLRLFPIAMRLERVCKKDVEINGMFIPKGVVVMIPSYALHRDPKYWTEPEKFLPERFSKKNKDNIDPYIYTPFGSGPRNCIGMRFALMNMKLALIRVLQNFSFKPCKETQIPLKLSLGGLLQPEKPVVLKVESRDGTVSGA

[18] = target: T5, Cytochrome P450 2E1; experiment: Drug metabolism assessed as human recombinant CYP2E1-mediated (1-(5-hydroxypentyl)-1H-indol-3-yl)(naphthalen-1-yl)methanone formation at 10 uM after 90 mins by LC-MS/MS analysis; format: ADME; settings: recombinant enzyme, 1.5 h; how it was run: as §2
[19] = target: T5, Cytochrome P450 2E1; experiment: Drug metabolism assessed as human recombinant CYP2E1-mediated 5-(3-(1-naphthoyl)-1H-indol-1-yl)pentanoic acid formation at 10 uM after 90 mins by LC-MS/MS analysis; format: ADME; settings: recombinant enzyme, 1.5 h; how it was run: as §2
[20] = target: T6, Cytochrome P450 3A4; experiment: Drug metabolism assessed as human recombinant CYP3A4-mediated 5-(3-(1-naphthoyl)-1H-indol-1-yl)pentanoic acid formation at 10 uM after 90 mins by LC-MS/MS analysis; format: ADME; settings: recombinant enzyme, 1.5 h; how it was run: as §2
[21] = Drug metabolism in human urine assessed as (1-(5-hydroxypentyl)-1H-indol-3-yl)(naphthalen-1-yl)methanone formation by LC-MS/MS analysis; format: ADME, tissue-based; how it was run: as §1
[22] = Drug metabolism in human urine assessed as 5-(3-(1-naphthoyl)-1H-indol-1-yl)pentanoic acid formation by LC-MS/MS analysis; format: ADME, tissue-based; how it was run: as §1
[23] = Drug metabolism in human urine assessed as (1-(5-fluoro-4-hydroxypentyl)-1H-indol-3-yl)(naphthalen-1-yl)methanone formation by LC-MS/MS analysis; format: ADME, tissue-based; how it was run: as §1
[24] = target: T6, Cytochrome P450 3A4; experiment: Drug metabolism assessed as human recombinant CYP3A4-mediated (1-(5-fluoro-4-hydroxypentyl)-1H-indol-3-yl)(naphthalen-1-yl)methanone formation at 10 uM after 90 mins by LC-MS/MS analysis; format: ADME; settings: recombinant enzyme, 1.5 h; how it was run: as §2

## O=C(O)CCCCn1cc(C(=O)c2cccc3ccccc23)c2ccccc21
[1]
  CL: 0 µL/min
[2]
  Drug metabolism: metabolite_detected
[3]
  CL: 111 µL/min
[4]
  CLH: 0 µL/min/mg
[5]
  CL: 23 µL/min
[6]
  Drug metabolism: 4.7 ng/mL
[7]
  CL: 0 µL/min
[8]
  CLH: 0.6 µL/min/g
[9]
  Ki: > 10000 nM
[10]
  Activity: inactive
[11]
  CL: 89 µL/min
[12]
  CL: 28 µL/min
[13]
  CL: 0.371 µL/min
[14]
  CL: 0 µL/min

## CCCCCc1cc(O)c2c(c1)OC(C)(C)[C@@H]1CCC(C)=C[C@@H]21
[15]
  Activity: inactive
[10]
  Activity: Active

## O=C(c1cccc2ccccc12)c1cn(CCCCCF)c2ccccc12
[15]
  Activity: inactive
[16]
  Drug metabolism: metabolite_not_detected
[17]
  Drug metabolism: metabolite_not_detected
[18]
  Drug metabolism: metabolite_not_detected
[19]
  Drug metabolism: metabolite_not_detected
[20]
  Drug metabolism: metabolite_not_detected
[9]
  Ki: 0.395 nM
[10]
  Activity: Active
[21]
  Drug metabolism: metabolite_detected
[22]
  Drug metabolism: metabolite_detected
[23]
  Drug metabolism: metabolite_detected
[24]
  Drug metabolism: metabolite_not_detected
